Measurements reported in ChEMBL document CHEMBL1127852, “Synthesis and antibacterial activity of thiazolopyrazine-incorporated tetracyclic quinolone antibacterial agents. 2” (1994).
Values after ≈ are worked out from the molar mass of the structure shown.

How the values were obtained:
Assay type in all cases: functional
Staphylococcus aureus [1] = test: Compound was tested for its minimal inhibitory constant against Gram-positive microorganism Staphylococcus aureus FDA 209P JC-1 (Sa(F))
Outline: (§1)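 Serial 2-fold agar dilution on Sensitivity Test agar, inoculum approximately 10^6 CFU/mL, incubated 37 °C for 18 h. MIC taken as lowest concentration preventing visible growth. Values are means of duplicate or triplicate experiments.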

Micrococcus luteus = test: Compound was tested for its minimal inhibitory constant against Gram-positive microorganism Micrococcus luteus ATCC 9341 (MI); outline: as §1
Enterococcus faecalis = test: Compound was tested for its minimal inhibitory constant against Gram-positive microorganism Enterococcus faecalis IID682 (Ef); outline: as §1
[2] = test system: Staphylococcus epidermidis; test: Compound was tested for its minimal inhibitory constant against Gram-positive microorganism Staphylococcus epidermidis IAM 1296 (Se); outline: as §1
Mus musculus [3] = test: Compound was tested for Therapeutic effects on systemic infections on mice by peroral administration; settings: po
Outline: (§2)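 Mouse protection against S. aureus IID 803: groups of five male ddY mice (25–28 g) infected i.p. with 0.5 mL bacterial dilution at 100 or 200 times the 50% lethal dose; compound suspended in 1% aqueous gum arabic, given orally 1 h postinfection. Survival scored after 1 week; ED50 with 95% confidence limits by Weil method.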

Escherichia coli [4] = test: Compound was tested for its minimal inhibitory constant against Gram-negative microorganism Escherichia coli KC-14 (Ec(K)); outline: as §1
Klebsiella pneumoniae = test: Compound was tested for its minimal inhibitory constant against Gram-negative microorganism Klebsiella pneumoniae B54 (Kp); outline: as §1
Escherichia coli [5] = test: Compound was tested for its minimal inhibitory constant against Gram-negative microorganism Escherichia coli NIHJ JC-2 (Ec(N)); outline: as §1
Pseudomonas aeruginosa [6] = test: Compound was tested for its minimal inhibitory constant against Gram-negative microorganism Pseudomonas aeruginosa IFO 3445 (Pa(I)); outline: as §1
Staphylococcus aureus [7] = test: Compound was tested for its minimal inhibitory constant against Gram-positive microorganism Staphylococcus aureus IID 803 (Sa(I)); outline: as §1
Pseudomonas aeruginosa [8] = test: Compound was tested for its minimal inhibitory constant against Gram-negative microorganism Pseudomonas aeruginosa E-2 (Pa(E)); outline: as §1
Mus musculus [9] = test: Compound was tested for oral efficacy on systemic infections on mice by peroral administration; outline: as §2
Staphylococcus aureus [10] = test: Tested for in vitro for antibacterial activity against 16 clinical isolated of methicillin-resistant Staphylococcus aureus, range of Minimal inhibitory activity value for isolates
Outline: (§3)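 Serial 2-fold agar dilution in Sensitivity Test agar, following the standard method. Clinical MRSA isolates collected in Japan in 1988 and 1989. Inoculum about 10^6 CFU/mL. Plates incubated at 37 °C for 18 h. MIC taken as the lowest concentration that prevented visible growth.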

Staphylococcus aureus [11] = test: Tested for in vitro for antibacterial activity against 16 clinical isolated of methicillin-resistant Staphylococcus aureus; outline: as §3

SMILES | MIC (Staphylococcus aureus [1]) | MIC (Micrococcus luteus) | MIC (Enterococcus faecalis) | MIC [2] | ED50 (Mus musculus [3]) | MIC (Escherichia coli [4]) | MIC (Klebsiella pneumoniae) | MIC (Escherichia coli [5]) | MIC (Pseudomonas aeruginosa [6]) | MIC (Staphylococcus aureus [7]) | MIC (Pseudomonas aeruginosa [8]) | ED50 (Mus musculus [9]) | MIC (Staphylococcus aureus [10]) | MIC50 (Staphylococcus aureus [11]) | MIC90 (Staphylococcus aureus [11]) | MIC (Staphylococcus aureus [11])
COC[C@@H]1CN(c2c(F)cc3c(=O)c(C(=O)O)c4scc5n4c3c2N(C)C5)CCO1 | 0.025 µg/mL (≈ 0.0577 µM) | 0.2 µg/mL (≈ 0.461 µM) | 0.2 µg/mL (≈ 0.461 µM) | 0.05 µg/mL (≈ 0.115 µM) | 0.82 mg/kg | 0.39 µg/mL (≈ 0.9 µM) | 0.78 µg/mL (≈ 1.8 µM) | 0.2 µg/mL (≈ 0.461 µM) | 3.13 µg/mL (≈ 7.22 µM) | 0.0125 µg/mL (≈ 0.0288 µM) | 3.13 µg/mL (≈ 7.22 µM) | – | – | – | – | –
CNCC1CN(c2c(F)cc3c(=O)c(C(=O)O)c4scc5n4c3c2N(C)C5)CCO1 (configuration not stated) | 0.025 µg/mL (≈ 0.0578 µM) | 0.78 µg/mL (≈ 1.8 µM) | 0.2 µg/mL (≈ 0.462 µM) | 0.1 µg/mL (≈ 0.231 µM) | – | 0.2 µg/mL (≈ 0.462 µM) | 1.56 µg/mL (≈ 3.61 µM) | 0.2 µg/mL (≈ 0.462 µM) | 3.13 µg/mL (≈ 7.24 µM) | 0.05 µg/mL (≈ 0.116 µM) | 3.13 µg/mL (≈ 7.24 µM) | – | – | – | – | –
COC[C@H]1CN(c2c(F)cc3c(=O)c(C(=O)O)c4scc5n4c3c2N(C)C5)CCO1 | 0.025 µg/mL (≈ 0.0577 µM) | 0.2 µg/mL (≈ 0.461 µM) | 0.2 µg/mL (≈ 0.461 µM) | 0.025 µg/mL (≈ 0.0577 µM) | 1.25 mg/kg | 0.39 µg/mL (≈ 0.9 µM) | 0.39 µg/mL (≈ 0.9 µM) | 0.39 µg/mL (≈ 0.9 µM) | 3.13 µg/mL (≈ 7.22 µM) | 0.006 µg/mL (≈ 0.0138 µM) | 3.13 µg/mL (≈ 7.22 µM) | – | – | – | – | –
COCC1CN(c2c(F)cc3c(=O)c(C(=O)O)c4scc5n4c3c2N(C)C5)CCO1 (configuration not stated) | 0.025 µg/mL (≈ 0.0577 µM) | 0.2 µg/mL (≈ 0.461 µM) | 0.2 µg/mL (≈ 0.461 µM) | 0.05 µg/mL (≈ 0.115 µM) | 1.09 mg/kg | 0.39 µg/mL (≈ 0.9 µM) | 0.78 µg/mL (≈ 1.8 µM) | 0.2 µg/mL (≈ 0.461 µM) | 3.13 µg/mL (≈ 7.22 µM) | 0.0125 µg/mL (≈ 0.0288 µM) | 3.13 µg/mL (≈ 7.22 µM) | 1.7 mg/kg | ≤ 0.006 µg/mL | 0.39 µg/mL (≈ 0.9 µM) | 0.78 µg/mL (≈ 1.8 µM) | –
CN1Cc2csc3c(C(=O)O)c(=O)c4cc(F)c(N5CCOC(CO)C5)c1c4n23 (configuration not stated) | 0.0125 µg/mL (≈ 0.0298 µM) | 0.2 µg/mL (≈ 0.477 µM) | 0.1 µg/mL (≈ 0.238 µM) | 0.05 µg/mL (≈ 0.119 µM) | – | 0.1 µg/mL (≈ 0.238 µM) | 0.39 µg/mL (≈ 0.93 µM) | 0.1 µg/mL (≈ 0.238 µM) | 1.56 µg/mL (≈ 3.72 µM) | 0.006 µg/mL (≈ 0.0143 µM) | 1.56 µg/mL (≈ 3.72 µM) | 5.1 mg/kg | ≤ 0.006 µg/mL | 0.39 µg/mL (≈ 0.93 µM) | 0.78 µg/mL (≈ 1.86 µM) | –
CN1Cc2csc3c(C(=O)O)c(=O)c4cc(F)c(N5CCOC(CCl)C5)c1c4n23 (configuration not stated) | 0.0125 µg/mL (≈ 0.0285 µM) | 0.05 µg/mL (≈ 0.114 µM) | 0.05 µg/mL (≈ 0.114 µM) | 0.0125 µg/mL (≈ 0.0285 µM) | – | 0.2 µg/mL (≈ 0.457 µM) | 0.39 µg/mL (≈ 0.891 µM) | 0.2 µg/mL (≈ 0.457 µM) | 1.56 µg/mL (≈ 3.56 µM) | 0.006 µg/mL (≈ 0.0137 µM) | 1.56 µg/mL (≈ 3.56 µM) | – | < 0.006 µg/mL | 0.1 µg/mL (≈ 0.228 µM) | 0.2 µg/mL (≈ 0.457 µM) | –
CC1CN(c2c(F)cc3c(=O)c(C(=O)O)c4scc5n4c3c2N(C)C5)CCO1 (configuration not stated) | 0.0125 µg/mL (≈ 0.031 µM) | 0.1 µg/mL (≈ 0.248 µM) | 0.05 µg/mL (≈ 0.124 µM) | 0.0125 µg/mL (≈ 0.031 µM) | – | 0.1 µg/mL (≈ 0.248 µM) | 0.39 µg/mL (≈ 0.967 µM) | 0.1 µg/mL (≈ 0.248 µM) | 0.78 µg/mL (≈ 1.93 µM) | 0.006 µg/mL (≈ 0.0149 µM) | 0.78 µg/mL (≈ 1.93 µM) | 3.5 mg/kg | ≤ 0.006 µg/mL | 0.1 µg/mL (≈ 0.248 µM) | 0.2 µg/mL (≈ 0.496 µM) | –
CN(C)CC1CN(c2c(F)cc3c(=O)c(C(=O)O)c4scc5n4c3c2N(C)C5)CCO1 (configuration not stated) | 0.025 µg/mL (≈ 0.056 µM) | 0.2 µg/mL (≈ 0.448 µM) | 0.1 µg/mL (≈ 0.224 µM) | 0.05 µg/mL (≈ 0.112 µM) | – | 0.2 µg/mL (≈ 0.448 µM) | 0.39 µg/mL (≈ 0.873 µM) | 0.39 µg/mL (≈ 0.873 µM) | 6.25 µg/mL (≈ 14 µM) | 0.025 µg/mL (≈ 0.056 µM) | 6.25 µg/mL (≈ 14 µM) | 4.8 mg/kg | – | – | – | –
CC1CN(c2c(F)cc3c(=O)c(C(=O)O)c4scc5n4c3c2N(C)C5)CC(C)O1 (configuration not stated) | 0.0125 µg/mL (≈ 0.0299 µM) | 0.2 µg/mL (≈ 0.479 µM) | 0.2 µg/mL (≈ 0.479 µM) | 0.1 µg/mL (≈ 0.24 µM) | – | 0.39 µg/mL (≈ 0.934 µM) | 0.78 µg/mL (≈ 1.87 µM) | 0.39 µg/mL (≈ 0.934 µM) | 3.13 µg/mL (≈ 7.5 µM) | 0.0125 µg/mL (≈ 0.0299 µM) | 3.13 µg/mL (≈ 7.5 µM) | > 12 mg/kg | – | – | – | –
CN1Cc2csc3c(C(=O)O)c(=O)c4cc(F)c(N5CCOCC5)c1c4n23 | 0.006 µg/mL (≈ 0.0154 µM) | 0.1 µg/mL (≈ 0.257 µM) | 0.05 µg/mL (≈ 0.128 µM) | 0.025 µg/mL (≈ 0.0642 µM) | – | 0.1 µg/mL (≈ 0.257 µM) | 0.05 µg/mL (≈ 0.128 µM) | 0.1 µg/mL (≈ 0.257 µM) | 0.39 µg/mL (≈ 1 µM) | 0.006 µg/mL (≈ 0.0154 µM) | 0.39 µg/mL (≈ 1 µM) | > 12 mg/kg | – | 0.2 µg/mL (≈ 0.514 µM) | 0.2 µg/mL (≈ 0.514 µM) | < 0.006 µg/mL
CCC1CN(c2c(F)cc3c(=O)c(C(=O)O)c4scc5n4c3c2N(C)C5)CCO1 (configuration not stated) | 0.025 µg/mL (≈ 0.0599 µM) | 0.2 µg/mL (≈ 0.479 µM) | 0.1 µg/mL (≈ 0.24 µM) | 0.05 µg/mL (≈ 0.12 µM) | – | 0.39 µg/mL (≈ 0.934 µM) | 0.39 µg/mL (≈ 0.934 µM) | 0.39 µg/mL (≈ 0.934 µM) | 3.13 µg/mL (≈ 7.5 µM) | 0.025 µg/mL (≈ 0.0599 µM) | 1.56 µg/mL (≈ 3.74 µM) | > 12 mg/kg | – | – | – | –
CC1COc2c(N3CCN(C)CC3)c(F)cc3c(=O)c(C(=O)O)cn1c23 (configuration not stated) [OFLOXACIN] | – | – | 1.56 µg/mL (≈ 4.32 µM) | – | 14.6 mg/kg | 0.1 µg/mL (≈ 0.277 µM) | 0.1 µg/mL (≈ 0.277 µM) | – | – | – | 1.56 µg/mL (≈ 4.32 µM) | 11.4 mg/kg | – | 6.25 µg/mL (≈ 17.3 µM) | 50 µg/mL (≈ 138 µM) | –
CN1Cc2csc3c(C(=O)O)c(=O)c4cc(F)c(N5CCOC(CF)C5)c1c4n23 (configuration not stated) | 0.0125 µg/mL (≈ 0.0297 µM) | 0.1 µg/mL (≈ 0.237 µM) | 0.05 µg/mL (≈ 0.119 µM) | 0.025 µg/mL (≈ 0.0593 µM) | – | 0.1 µg/mL (≈ 0.237 µM) | 0.2 µg/mL (≈ 0.475 µM) | 0.1 µg/mL (≈ 0.237 µM) | 0.78 µg/mL (≈ 1.85 µM) | 0.006 µg/mL (≈ 0.0142 µM) | 0.78 µg/mL (≈ 1.85 µM) | 1.9 mg/kg | – | 0.2 µg/mL (≈ 0.475 µM) | 0.2 µg/mL (≈ 0.475 µM) | ≤ 0.006 µg/mL
